Consider 17 compounds from ChEMBL document CHEMBL3865810, “4-Aminoquinoline derivatives: Synthesis, in vitro and in vivo antiplasmodial activity against chloroquine-resistant parasites” (Eur J Med Chem, 2016).

Each structure is given as a SMILES string. Converted amounts (≈) assume the structure as drawn. The source made the active and inactive calls. The calls are words filed in the database; no cut-off is given here.

One data set deals with Plasmodium falciparum. The data set is described as follows: Antiplasmodial activity against erythrocytic stage of chloroquine/pyrimethamine/cycloguanil resistant-Plasmodium falciparum FCR3 after 48 hrs by [3H]-hypoxanthine incorporation assay. Type of data set: functional. Particulars: FCR-3/Gambia. The method, boiled down: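 FCR3 P. falciparum, resistant to CQ (100 ng/mL) and pyrimethamine (15 nM), was synchronized to rings and grown at 1% parasitemia and 2% haematocrit in group O erythrocytes. Medium was RPMI 1640 with Albumax II, at 37 °C under 2% O2/5.5% CO2. Cells were exposed for 48 h to serial dilutions from 0.05 to 2x10^-6 mg/ml. Read-out was [3H]-hypoxanthine incorporation, in triplicate, two independent assays. IC50 came from dose-response curves.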

A short description of data set [1]: Cytotoxicity against human HuH7 cells after 72 hrs by MTT assay. Type of data set: toxicity, cell-based, Huh-7. In a few lines:
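Huh-7 human hepatocellular carcinoma cells, 4 × 10^3 per well in DMEM with 10% FBS and 1% penicillin-streptomycin-glutamine. Exposed to eight 2-fold dilutions spanning 100 to 0.78 µg/mL for 72 h. MTT added for 2-4 h, then detergent solubilization for 2 h in the dark at room temperature; absorbance read at 570 nm. CC50 is the mean of at least two experiments run in duplicate.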
In general terms: Formazan colour is commonly taken as a measure of viable cells.

Data set [2] relates to Plasmodium berghei. Nature of the data set: Antiplasmodial activity against erythrocytic stage of chloroquine-resistant Plasmodium berghei ANKA infected in BALB/c mouse assessed as inhibition of parasitemia at 5 mg/kg/day, ip administered 3 hrs post infection for 4 days by Giemsa staining based microscopic assay relative to control. Format: functional. The method, boiled down:
(§1)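 Peters' four-day suppressive test. Male naïve BALB/c mice, 25 ± 5 g, 4-5 weeks old, 5 per group, were infected ip on day 0 with 2x10^7 P. berghei ANKA parasitized erythrocytes. Dosing was ip from 2 mg/ml stocks in 10% DMSO, first given 1-3 h post-infection and repeated on days 1-3. Saline went to controls. On day 4, parasitemia was counted on Giemsa tail smears and activity = 100 − (treated/control mean parasitemia)×100.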

The test system of data set [3] is Plasmodium berghei. Nature of the data set: Antiplasmodial activity against erythrocytic stage of chloroquine-resistant Plasmodium berghei ANKA infected in ip dosed BALB/c mouse assessed as reduction in parasitemia administered 3 hrs post infection for 4 days by Giemsa staining based microscopic assay. Type of data set: functional. The method, boiled down: as §1

Data set [4] has as its system Plasmodium berghei. The data set is described as follows: Antiplasmodial activity against erythrocytic stage of chloroquine-resistant Plasmodium berghei ANKA infected in BALB/c mouse assessed as inhibition of parasitemia at 0.1 mg/kg/day, ip administered 3 hrs post infection for 4 days by Giemsa staining based microscopic assay relative to control. Type of data set: functional. The method, boiled down:
as §1

Data set [5] has as its system Plasmodium berghei. The data set is described as follows: Antiplasmodial activity against erythrocytic stage of chloroquine-resistant Plasmodium berghei ANKA infected in BALB/c mouse assessed as inhibition of parasitemia at 10 mg/kg/day, ip administered 3 hrs post infection for 4 days by Giemsa staining based microscopic assay relative to control. Format: functional. The method, boiled down:
as §1

The test system of data set [6] is Plasmodium berghei. Nature of the data set: Antiplasmodial activity against erythrocytic stage of chloroquine-resistant Plasmodium berghei ANKA infected in BALB/c mouse assessed as inhibition of parasitemia at 1 mg/kg/day, ip administered 3 hrs post infection for 4 days by Giemsa staining based microscopic assay relative to control. Type of data set: functional. The method, boiled down: as §1

Data set [7] deals with Mus musculus. Nature of the data set: Toxicity in BALB/c mouse assessed as mortality at 1000 mg/kg, ip measured up to 7 days. Format: organism-based. The following applies: in vivo, 168 h. In a few lines:
(§2)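 For the LD50 test, BALB/c mice were given single ip doses of 50, 100, 200, 500, 600, 800 or 1000 mg/kg BW and observed for mortality over 7 days.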

Data set [8] is described as follows: Therapeutic index, ratio of LD50 for BALB/c mouse to ED50 for erythrocytic stage of chloroquine-resistant Plasmodium berghei ANKA infected in BALB/c mouse. Particulars: read-out: Ratio LD50/ED50. The method, boiled down:
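TI = LD50/ED50. LD50 was taken from BALB/c mice dosed ip at 50-1000 mg/kg and observed for 7 days. ED50 came from the P. berghei ANKA four-day suppressive test with ip dosing.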

Data set [9] deals with Plasmodium berghei. The data set is described as follows: Antiplasmodial activity against erythrocytic stage of chloroquine-resistant Plasmodium berghei ANKA infected in ip dosed BALB/c mouse assessed as increase in mouse survival time administered once daily 3 hrs post infection for 4 consecutive days by Giemsa staining based microscopic assay. Type of data set: functional, organism-based. In a few lines:
(§3)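 BALB/c mice, 5 per group, were infected ip with 2x10^7 P. berghei ANKA parasitized erythrocytes. They were dosed ip at 0.1, 1, 5 or 10 mg/kg/day from 2 mg/ml stocks in 10% DMSO, starting 1-3 h post-infection, once daily on days 0-3. Saline went to controls. Groups were compared by Kaplan-Meier with a log-rank (Mantel-Cox) test.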

The test system of data set [10] is Plasmodium berghei. Nature of the data set: Antiplasmodial activity against erythrocytic stage of chloroquine-resistant Plasmodium berghei ANKA infected in BALB/c mouse assessed as mean survival time at 0.1 to 10 mg/kg/day, ip administered 1 to 3 hrs post infection qd measured on day 4 post last dose by giemsa staining-based microscopic analysis. Type of data set: functional, organism-based. The method, boiled down: as §3

Data set [11] is described as follows: Toxicity in ip dosed BALB/c mouse assessed as mortality measured up to7 days. Type of data set: organism-based. The following applies: in vivo. In a few lines: as §2
Data set [12] has as its system Mus musculus. The data set is described as follows: Toxicity in BALB/c mouse assessed as mortality at 500 mg/kg, ip measured up to 7 days. Type of data set: organism-based. Particulars: in vivo, 168 h. In a few lines: as §2
For data set [13], the system named is Mus musculus. Nature of the data set: Toxicity in BALB/c mouse infected with erythrocytic stage of chloroquine-resistant Plasmodium berghei ANKA assessed as weight loss at 0.1 to 10 mg/kg/day, ip administered 3 hrs post infection for 4 days. Type of data set: organism-based. The following applies: in vivo.

Regarding `Cc1ccc(C)c(Nc2ccnc3cc(Cl)ccc23)c1`, the IC50 (commonly the concentration at which inhibition is half-maximal) with Plasmodium falciparum was 0.46 µg/mL (≈ 1.63 µM). In addition, the CC50 (commonly the concentration at which the toxic effect on the cells reaches its halfway point) at 72 h in data set [1] was above 100 µg/mL.
Taken in the same sequence, the figures for `Cc1cccc(Nc2ccnc3cc(Cl)ccc23)c1C` were 0.036 µg/mL (≈ 0.127 µM) and above 100 µg/mL.
As for `CCN(CC)Cc1cc(Nc2ccnc3cc(Cl)ccc23)ccc1O` [AMODIAQUINE], in the data set with Plasmodium berghei [2], the inhibition in vivo (as a rule, the relative decrease from the control value, in per cent) at 5 mg/kg/day is 67.1%. Also, the ED50 (usually the midpoint of the dose-response relation) with Plasmodium berghei [3] worked out at 1.19 mg/kg. Besides, the inhibition in vivo at 0.1 mg/kg/day with Plasmodium berghei [4] is 28%. In addition, in the data set on Plasmodium berghei [5], the inhibition in vivo at 10 mg/kg/day came out at 94.1%. Further, in the data set on Plasmodium berghei [6], the inhibition in vivo at 1 mg/kg/day came out at 48.2%.
Regarding `COc1ccc(OC)c(Nc2ccnc3cc(Cl)ccc23)c1`, in the data set on Plasmodium berghei [2], the inhibition in vivo at 5 mg/kg/day is 58.1%. The Activity entry with Mus musculus [7] is “Toxic”; in the data set on Plasmodium berghei [9], “Dose-dependent effect”; in the data set with Mus musculus [12] it was “Non-Toxic”; in the data set on Mus musculus [13] it was “Non-Toxic”. Moreover, the ED50 with Plasmodium berghei [3] came to 2.23 mg/kg. The selectivity ratio in [8] came out at 359. This compound also registered an IC50 in the data set on Plasmodium falciparum of 0.022 µg/mL (≈ 0.0699 µM). The inhibition in vivo at 0.1 mg/kg/day with Plasmodium berghei [4] worked out at 12%. Further, in the data set with Plasmodium berghei [10], the result was Active. For the same compound, in data set [11], the LD50 (as a rule, the dose at which mortality reaches 50%) at 7 days stood at 800 mg/kg. The compound also came in with a CC50 at 72 h in data set [1] above 100 µg/mL. In addition, the inhibition in vivo at 10 mg/kg/day in the data set on Plasmodium berghei [5] is 93.4%. Besides, in the data set on Plasmodium berghei [6], the inhibition in vivo at 1 mg/kg/day came out at 21.7%.
In the data set with Plasmodium falciparum, `Cc1ccc(Nc2ccnc3cc(Cl)ccc23)cc1C` came in with an IC50 of 0.16 µg/mL (≈ 0.566 µM). Besides, the 50% cytotoxic concentration (CC50) at 72 h in [1] was above 100 µg/mL.
For `Fc1ccc(Nc2ccnc3cc(Cl)ccc23)cc1Cl` the same measures were 1.9 µg/mL (≈ 6.19 µM) and above 100 µg/mL.
For `Cc1ccc(Nc2ccnc3cc(Cl)ccc23)c(C)c1` the same measures were 0.4 µg/mL (≈ 1.41 µM) and above 100 µg/mL.
For `Cc1cccc(C)c1Nc1ccnc2cc(Cl)ccc12` the same measures were 0.046 µg/mL (≈ 0.163 µM) and above 100 µg/mL.
Turning to `Fc1cccc(Nc2ccnc3cc(Cl)ccc23)c1`, the IC50 in the data set on Plasmodium falciparum is 0.098 µg/mL (≈ 0.359 µM). Further, the CC50 at 72 h in [1] was above 100 µg/mL.
Taken in the same sequence, the figures for `Fc1ccc(Nc2ccnc3cc(Cl)ccc23)c(F)c1` were 0.045 µg/mL (≈ 0.155 µM) and above 100 µg/mL.
`Cc1cc(F)ccc1Nc1ccnc2cc(Cl)ccc12`: in the data set with Plasmodium falciparum, the midpoint of inhibition, the IC50, lay at 0.076 µg/mL (≈ 0.265 µM). The same compound returned a CC50 at 72 h in data set [1] above 100 µg/mL.
For `Clc1ccc(Cl)c(Nc2ccnc3cc(Cl)ccc23)c1` the same measures were 0.056 µg/mL (≈ 0.173 µM) and above 100 µg/mL.
Take `COc1cc(Nc2ccnc3cc(Cl)ccc23)cc(OC)c1OC`: in the data set on Plasmodium falciparum, it took 0.64 µg/mL (≈ 1.86 µM) to reach half-maximal inhibition (IC50). Further, the CC50 at 72 h in data set [1] is above 100 µg/mL.
For `Clc1ccc2c(Nc3ccccc3Br)ccnc2c1` the same measures were 0.17 µg/mL (≈ 0.51 µM) and above 100 µg/mL.
Taken in the same sequence, the figures for `Clc1ccc(Nc2ccnc3cc(Cl)ccc23)c(Cl)c1` were 0.76 µg/mL (≈ 2.35 µM) and above 100 µg/mL.
Taken in the same sequence, the figures for `Fc1ccc(Nc2ccnc3cc(Cl)ccc23)c(Cl)c1` were 0.065 µg/mL (≈ 0.212 µM) and above 100 µg/mL.
With `Fc1ccc(Nc2ccnc3cc(Cl)ccc23)cc1`, in the data set with Plasmodium berghei [2], the inhibition in vivo at 5 mg/kg/day is 54.2%. The Activity result in the data set on Mus musculus [7] is “Toxic”; with Plasmodium berghei [9], “Dose-dependent effect”; with Mus musculus [12], “Non-Toxic”; in the data set with Mus musculus [13], “Non-Toxic”. In addition, the ED50 with Plasmodium berghei [3] amounted to 2.06 mg/kg. Besides, the selectivity ratio in data set [8] amounted to 388. In the data set on Plasmodium falciparum, this compound had a concentration for half-maximal inhibition (IC50) of 0.029 µg/mL (≈ 0.106 µM). Also, the inhibition in vivo at 0.1 mg/kg/day with Plasmodium berghei [4] is 21.6%. For the same compound, in the data set on Plasmodium berghei [10], the outcome was Active. Besides, the median lethal dose (LD50) at 7 days in data set [11] came to 800 mg/kg. Besides, the CC50 at 72 h in data set [1] is above 100 µg/mL. Further, the inhibition in vivo at 10 mg/kg/day in the data set on Plasmodium berghei [5] was 79.1%. In the data set on Plasmodium berghei [6], the inhibition in vivo at 1 mg/kg/day was determined as 32%.
